TRPML3 ag = activates the human TRPML3 channel. HEK293 TRPML3-YFP, Fluo-8 calcium fluorescence; 100% = the carbachol control signal. activation, % at 3 µM. actives 0.29% (n = 220,000);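 active = activation above its plate's cutoff, the mean activation of the plate's test wells plus 3 SD, cut at about 12% in these data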;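 note: 0% = DMSO only wells and 100% = carbachol wells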
Target sequence (Q8TDD5 whole entry, looked up): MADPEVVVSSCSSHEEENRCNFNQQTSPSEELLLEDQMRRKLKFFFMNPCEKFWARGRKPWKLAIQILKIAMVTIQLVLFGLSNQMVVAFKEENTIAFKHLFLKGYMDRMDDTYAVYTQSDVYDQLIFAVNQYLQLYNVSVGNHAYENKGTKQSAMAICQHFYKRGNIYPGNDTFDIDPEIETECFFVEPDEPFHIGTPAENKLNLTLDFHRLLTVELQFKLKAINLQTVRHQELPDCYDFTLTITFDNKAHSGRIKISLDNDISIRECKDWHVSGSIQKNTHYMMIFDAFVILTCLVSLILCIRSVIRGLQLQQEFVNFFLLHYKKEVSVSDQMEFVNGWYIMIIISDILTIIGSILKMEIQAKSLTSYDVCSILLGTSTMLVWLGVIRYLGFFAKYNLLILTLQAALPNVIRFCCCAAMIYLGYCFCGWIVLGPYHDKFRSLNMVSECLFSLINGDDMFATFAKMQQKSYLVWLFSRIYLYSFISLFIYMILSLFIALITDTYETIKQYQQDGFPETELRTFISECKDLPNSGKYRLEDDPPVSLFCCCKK
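Test system – HEK293 line with stable expression of human TRPML3-YFP channel · Control set – carbachol 87 µM final as high control (100%), DMSO as low control (0%) · Signal – Fluo-8 calcium dye fluorescence, ex 470-495, em 515-575 nm · Incubation – 1-h 37 °C dye load, 5-s basal, 120-s post-compound reads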
zfTRPN1 agonist = activates the zebrafish TRPN1 channel. HEK293 zebrafish TRPN1-YFP, Fluo-8 calcium fluorescence; 100% = response to 87 µM carbachol. activation, % at 3 µM. actives 0.18% (n = 220,000);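 active = activation above its plate's cutoff, the mean activation of test wells on that plate plus 3 SD, cut at about 19% in these data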;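 note: 0% = DMSO alone and 100% = 87 µM carbachol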
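Material – zebrafish TRPN1-YFP in HEK293 cells · Doses – 3 µM single point · Schedule – dye 1 h 37 °C plus 30 min RT · Signal – Fluo-8 calcium fluorescence, excitation 470-495 nm, emission 515-575 nm · Read-out – % activation versus carbachol response · Control set – carbachol high, DMSO low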
IDE act = boosts human insulin-degrading enzyme activity in HEK cells | P14735 | FAbeta-B cleavage, fluorescence polarization; 0% vehicle, 100% cell-free pure enzyme wells | activation, % at 5.96 µM | actives 0.073% (n = 340,000) | AID 493087;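 active = activation above the mean of all tested compounds plus 3 SD, set per screening campaign, cut at about 17% in these data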
IDE cell inh = cellular human IDE inhibition. actives 0.41% (n = 320,000). inhibition, % at 5.59 µM. P14735. HEK cells, FAbetaB cleavage, fluorescence polarization;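 active = percent inhibition above the average of all tested compounds plus 3 SD, set per screening campaign, cut at about 16% in these data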;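 note: IDE supplied by intact live HEK cells; FP after avidin binding of uncleaved biotin substrate so inhibition keeps polarization high; 0% = DMSO wells and 100% = 60 µM reference IDE inhibitor Ii1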
IDE inh confirm = cellular human IDE inhibition, confirmation. shares compounds with IDE cell inh. actives 51% (n = 1,200). inhibition, % at 5.59 µM. HEK cells, FAbetaB cleavage, fluorescence polarization;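 active = mean inhibition across triplicate wells above the cutoff set by the earlier primary insulin-degrading enzyme screen, cut at about 16% in these data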;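 note: 0% = DMSO wells and 100% = 60 µM reference IDE inhibitor Ii1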
HEK293 tox = HEK cell cytotoxicity, counter-screen for IDE inhibitors; HEK293 cytotoxicity, ATP luminescence; inhibition, % at 5.59 µM; actives 28% (n = 1,200); shares compounds with IDE cell inh; in the data active = inhibition above about 22%;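 note: 0% = vehicle wells and 100% = reference cytotoxic drug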
The depositor's hits bear a star; x = no result given. Compounds with a hit are over-represented: about 0.63% of the library has one in this group of screens.

SMILES | TRPML3 ag | zfTRPN1 agonist | IDE act | IDE cell inh | IDE inh confirm | HEK293 tox
CCN1/C(=C\C=C\C2=[N+](CC)c3ccccc3C2(C)C)C(C)(C)c2ccccc21 | 158.5* | 316.8* | -94.7 | 81.7* | 172.9* | 120.0*
O=c1c2ccccc2nc(/C=C/c2ccc(O)cc2)n1-c1ccc(O)cc1 | x | x | -70.5 | 62.1* | 133.3* | 20.7
C#C[C@]1(O)[C@H](O)CC2C3CC[C@H]4C[C@@H](O)CC[C@]4(C)C3CC[C@@]21C (stereo partly drawn) | x | x | x | 0.4 | x | x
COc1cccc(-n2c(/C=C/c3ccc(O)c(O)c3)nc3ccccc3c2=O)c1 | 0.2 | 3.6 | -101.2 | 159.6* | 25.9* | 16.6
CN1C(=O)C[N+]([O-])=C(c2ccccc2)c2cc(Cl)ccc21 | x | x | 5.2 | x | x | x
COc1ccc(-n2c(SC)nc3ccccc3c2=O)cc1 | -0.8 | -1.0 | 0.7 | 0.9 | x | x
COc1ccc(-n2c(/C=C/c3ccc(O)cc3)nc3ccccc3c2=O)cc1 | x | x | -34.1 | 31.1* | 75.8* | 15.2
COc1ccc(-n2c(/C=C/c3ccc4c(c3)OCO4)nc3ccccc3c2=O)cc1 | -0.1 | -0.3 | 0.5 | 9.8 | x | x
Cc1ccc(-n2c(/C=C/c3ccc4c(c3)OCO4)nc3ccccc3c2=O)cc1 | -1.0 | -1.0 | x | 0.8 | x | x
COc1cccc(-n2c(/C=C/c3ccccn3)nc3ccccc3c2=O)c1 | x | x | 2.5 | x | x | x
C[CH2][Hg][S]c1ccccc1C(=O)O | x | x | -50.4 | 52.6* | 20.9* | 122.4*
COc1ccc(-n2c(/C=C/c3ccc(O)c(OC)c3)nc3ccccc3c2=O)cc1 | x | x | -43.5 | 34.2* | 102.4* | 25.6*
O=c1[nH]c(=O)n(Cc2ccccc2)c(O)c1/C=N/NCCO | 0.7 | 1.3 | x | 16.5* | 1.8 | 6.2
CC12CCC(=O)C=C1CC(N1CC1)C1C2CCC2(C)C(O)CCC12 (stereo not drawn) | x | x | 7.8 | x | x | x
CC12C=CC(=O)C=C1CC(O)C1C2CCC2(C)C1CCC2(C)O (stereo not drawn) | x | x | -1.8 | x | x | x

Screens from PubChem BioAssay.
